Results taken from article PMC6800637 (Cell chemical biology, 2019).
Where two headings read alike, the source gives them in different places.

Columns and labels:
[1] = system: NRF2; test: ARE-luciferase NRF2 activation assay; format: cell-based; details: for Max. induction (fold): ARE-luciferase relative to vehicle control, MDA-MB-231
[2] = system: MDA-MB-231 cells
[3] = system: NRF2; test: Immunoblot of NRF2 and downstream genes; format: cell-based; details: for protein level of NRF2 and downstream target genes AKR1C1, NQO-1, HO-1, GCLM: MDA-MB-231, indicated doses, 16 hours
Summary of the method: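 MDA-MB-231 cells were seeded at 6×10^5 per 35 mm dish and treated 24 h later with test compound. Treatment was either a dose series for 16 h, or 2.33 or 71.5 µM (per compound) for a time course up to 48 h. Lysates were made in Laemmli buffer, boiled 5 min and run on SDS-PAGE, then immunoblotted for NRF2, AKR1C1, NQO1, HO-1 and GCLM. Done in triplicate.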

[4] = system: NRF2; test: Real-time qRT-PCR of NRF2 and downstream genes; format: cell-based; details: MDA-MB-231, 16 hours
Summary of the method: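 MDA-MB-231 cells (6×10^5 per 35 mm dish) were treated 24 h after seeding with test compound for 16 h. Total RNA was TRIzol-extracted, and 1 µg was reverse-transcribed with M-MLV RT. SYBR Green qPCR: 95 °C 4 min, then 45 cycles of 95 °C 10 s and 60 °C 30 s. Values are normalised to GAPDH with untreated set to 1. Three runs in duplicate, mean ± SD, Student t-test.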

[5] = system: KEAP1; test: NRF2 immunoblot in KEAP1-WT and KEAP1-/- cells; format: cell-based; details: for level of NRF2 in KEAP1-/- cells: KEAP1-/- MDA-MB-231, four hours; for level of NRF2 in WT cells: KEAP1-WT MDA-MB-231, four hours
[6] = system: NRF2; test: NRF2 ubiquitination assay; format: cell-based; details: MDA-MB-231 transfected with NRF2 and HA-Ubiquitin, 3 2.33 µM, 5 71.5 µM, 4 hours
[7] = system: NRF2; test: NRF2 protein half-life; format: cell-based
[8] = system: KEAP1-WT; test: Dual luciferase reporter assay and immunoblot, KEAP1-WT re-expressed; format: cell-based; details: KEAP1-/- MDA-MB-231 + KEAP1-WT, at EC50, 16 hours
Summary of the method: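 KEAP1−/− MDA-MB-231 cells (CRISPR-Cas9) were co-transfected with a KEAP1-WT expression vector plus NQO1-ARE firefly and TK-Renilla luciferase reporters. After 24 h, cells were treated with test compound for 16 h; controls were SFN (2 µM) and NaAsO2 (1 µM). Firefly activity is reported relative to Renilla (dual-luciferase), with an NRF2/KEAP1 immunoblot normalised to GAPDH. Mean ± SD of three independent experiments.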

[9] = system: KEAP1-C151S; test: Dual luciferase reporter assay and immunoblot, KEAP1-C151S re-expressed; format: cell-based; details: for firefly luciferase induction in the presence of KEAP1-C151S: KEAP1-/- MDA-MB-231 + KEAP1-C151S, 5 at EC50, As 1 µM, 16 hours; for KEAP1-Cys151 dependence of NRF2 activation: KEAP1-WT versus KEAP1-C151S, dual luciferase and immunoblot
[10] = MDA-MB-231 ARE-luciferase cell line, 48 h, MTT
[11] = induction of ARE-luciferase, MDA-MB-231, 16 hours
[12] = MDA-MB-231, 71.5 µM, cycloheximide

Compound | Max. induction (fold) [1] [fold] | EC50 ([1]; Homo sapiens, MDA-MB-231, 16 h) [µM] | LD50 [48 h] [2, 10] [µM] | EC50 [1, 11] [µM] | LD50 [48 h] [2] [µM] | other results
C=C1C(=O)[C@]23C[C@H]1CC[C@H]2[C@]1(C)[C@@H](O)CC[C@@](C)(C(=O)OC)[C@H]1C[C@@H]3O [Compound 6, methylgeopyxin A] | 2.2 | 2.32 ± 0.17 | 8.69 ± 0.93 | – | – | –
C[C@]12[C@@H]3CC[C@@H]4C[C@]3(C(=O)[C@@H]4CO)[C@@H](O)C[C@@H]1[C@](C)(C(=O)O)CC[C@@H]2O [Compound 5, geopyxin F] | 3.0 | – | – | 71.5 ± 5.8 | >128 | time course of NRF2 protein level ([3]; MDA-MB-231, 71.5 µM 5): continues to steadily rise all the way up to 48 hours; protein level of NRF2 and downstream target genes AKR1C1, NQO-1, HO-1, GCLM [3]: dose dependent increases; mRNA level of NRF2 [4]: remained unchanged; mRNA levels of the downstream genes [4]: increased in a dose dependent manner; level of NRF2 in KEAP1-/- cells [5]: failed to further activate; level of NRF2 in WT cells [5]: dose-dependent activation; ubiquitylation of NRF2 [6]: largely fails to be ubiquitylated; half-life of NRF2 [7]: increased the half-life; increase of half-life of NRF2 relative to compound 3 [7, 12]: more than 2 times; increase of half-life of NRF2 relative to untreated cells [7, 12]: more than 3 times; firefly luciferase induction in the presence of KEAP1-WT [8]: induced; firefly luciferase induction in the presence of KEAP1-C151S [9]: induction; KEAP1-Cys151 dependence of NRF2 activation [9]: independent of KEAP1-Cys151; cellular toxicity [2]: no cellular toxicity
16,17-epoxymethylgeopyxin A [Compound 15] | 3.5 | – | – | 26.8 ± 4.08 | 115.11 ± 3.57 | –
16,17-dihydrogeopyxin A [Compound 16] | 1.6 | – | – | 70.4 ± 5.12 | >128 | –
1-O-Acetyl-15α-hydroxy-15-deoxy-methylgeopyxin A [Compound 14] | 4.2 | – | – | 54.5 ± 5.1 | 123.63 ± 3.89 | –
15α-Hydroxy-15-deoxy-methylgeopyxin A [Compound 13] | 1.9 | – | – | 73.1 ± 0.87 | >128 | –
C[S+]([O-])CCCCN=C=S (centres unmarked) [SFN, sulforaphane, reference compound] | 1.9 | 0.97 ± 0.18 | – | – | – | ubiquitylation of NRF2 [6]: largely fails to be ubiquitylated; LD50 [48 h] ([2]; human, 48 h): 46.2 µM
O=[As][O-].[Na+] [NaAsO2, Sodium (meta)arsenite, reference compound] | – | – | – | – | – | firefly luciferase induction in the presence of KEAP1-C151S [9]: induction
C=C1C(=O)[C@]23C[C@H]1CC[C@H]2[C@]1(C)C(=O)CC[C@@](C)(C(=O)O)[C@H]1C[C@@H]3O [Compound 3, geopyxin C] | 2.1 | – | 51.29 ± 1.23 | 2.33 ± 0.35 | – | time of peak NRF2 protein level ([3]; MDA-MB-231, 2.33 µM 3): 4 h; protein level of NRF2 and downstream target genes AKR1C1, NQO-1, HO-1, GCLM [3]: dose dependent increases; mRNA level of NRF2 [4]: remained unchanged; mRNA levels of the downstream genes [4]: increased in a dose dependent manner; level of NRF2 in KEAP1-/- cells [5]: failed to further activate; level of NRF2 in WT cells [5]: dose-dependent activation; ubiquitylation of NRF2 [6]: largely fails to be ubiquitylated; half-life of NRF2 ([7]; MDA-MB-231, at EC50, cycloheximide, in words): increased the half-life; firefly luciferase induction in the presence of KEAP1-WT [8]: induced; KEAP1-Cys151 dependence of NRF2 activation [9]: Cys151 dependent
C=C1C(=O)[C@]23C[C@H]1CC[C@H]2[C@]1(C)[C@@H](O)CC[C@@](C)(C(=O)O)[C@H]1C[C@@H]3O [Compound 1, geopyxin A] | 2.1 | 4.44 ± 0.41 | 60.36 ± 1.18 | – | – | –
CC(C)(C)c1cc(O)ccc1O [tBHQ, tert-butylhydroquinone, reference compound] | 2.2 | 2.43 ± 0.34 | 85.1 | – | – | –
